ChEMBL document CHEMBL1141858, “Lichen metabolites. 2. Antiproliferative and cytotoxic activity of gyrophoric, usnic, and diffractaic acid on human keratinocyte growth” (J Nat Prod, 1999)

Assays:
[1] = system: HaCaT; assay: Antiproliferative activity against human HaCaT cells; assay type: functional, cell-based
Method in brief: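 HaCaT keratinocytes were seeded at 2.5 × 10^4 per well in DMEM and grown 24 h. Cells were trypsinized (0.5% trypsin, 0.2% EDTA, 20 min, 37 °C) and counted by phase contrast microscopy. Inhibition was taken relative to vehicle (n = 3). IC50 was interpolated from a log concentration-response using ≥4 concentrations.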

[2] = system: HaCaT; assay: Growth inhibition of human HaCaT cells assessed as lactate dehydrogenase release at 2 uM after 4 hrs by UV method; assay type: functional
Method in brief: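 HaCaT cells were exposed to compound at 2 µM for 4 h at 37 °C. Extracellular LDH activity in the medium was measured by the UV method with pyruvate and NADH. Values were compared against vehicle controls (n = 3).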

SMILES: CCOC(=O)c1c(C)cc(O)c(C=O)c1O [ETHYL HEMATOMMATE]
- IC50 [1]: > 5000 nM

SMILES: CC(=O)C1=C(O)C=C2Oc3c(C(C)=O)c(O)c(C)c(O)c3[C@@]2(C)C1=O [(+)-USNIC ACID]
- IC50 [1]: 2100 nM
- Activity [2]: 168 mU/mL

SMILES: O=C1c2c(O)cccc2Cc2cccc(O)c21 [ANTHRALIN]
- IC50 [1]: 700 nM
- Activity [2]: 294 mU/mL

SMILES: COC(=O)c1c(C)cc(O)c(C)c1O [ATRARIC ACID]
- IC50 [1]: > 5000 nM

SMILES: COC(=O)c1c(C)cc(OC(=O)c2c(C)cc(O)c(C=O)c2O)c(C)c1O [ATRANORIN]
- IC50 [1]: > 5000 nM

SMILES: C=C1C(=O)O[C@@H](CCCCCCCCCCCCC)[C@@H]1C(=O)O [PROTOLICHESTERINIC ACID]
- IC50 [1]: > 5000 nM

SMILES: Cc1cc(OC(=O)c2c(C)cc(OC(=O)c3c(C)cc(O)cc3O)cc2O)cc(O)c1C(=O)O [GYROPHORIC ACID]
- IC50 [1]: 1700 nM
- Activity [2]: 138 mU/mL

SMILES: COc1cc(C)c(C(=O)Oc2cc(C)c(C(=O)O)c(O)c2C)c(OC)c1C [DIFFRACTAIC ACID]
- IC50 [1]: 2600 nM
- Activity [2]: 136 mU/mL
